Experimental data as given in publication PMC10013581 (Drug Design, Development and Therapy, 2023).
Where “and” joins values, the source holds several entries; their conditions need not be identical. Equal values may be shown once. Read-outs that look alike come from different tables or passages of the source.

What was measured:
[1] = type: in vivo, human
Procedure, shortened: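 Three-period crossover in 18 healthy males aged 18–45 y with a 14-day washout. Dosing was fasted, or within 30 min of starting a high-fat/high-calorie or low-fat meal, with 240 mL water and no food for ≥4 h. EDTA plasma was sampled 0–168 h and assayed by LC-MS/MS (MRM, d6 internal standard). NCA gave parameters; log-transformed values were fitted by mixed-effects model for geometric mean ratios with 90% CI.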

[2] = test system: c-Met-dependent non-small cell lung cancer (NSCLC) and other tumor models; conditions: SCC244 at 10 mg/kg; cited from earlier work
[3] = no reference given, cited from earlier work
Safety evaluation = type: in vivo, human; conditions: single oral 300 mg
Procedure, shortened: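 Each of the three dosing periods had 8 days of post-dose follow-up. Monitoring covered physical examination, vital signs, 12-lead ECG, haematology, urinalysis, biochemistry, coagulation and adverse events. Vital signs and ECG were taken within 1 h pre-dose, at 3 h ±30 min post-dose, and daily at other visits. Adverse events were graded by NCI CTCAE v5.0. All 18 dosed subjects formed the safety set.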

[4] = cited from earlier work
[5] = single oral 300 mg, fasting, n=18
[6] = single oral 300 mg, high-fat meal, n=17
[7] = single oral 300 mg, low-fat meal, n=18
[8] = single oral 300 mg, n=17, bioavailability analysis set

In the case of `Cn1cc(-c2cnc3cnn(S(=O)(=O)c4cnc5ccc(-c6cnn(C)c6)cn45)c3c2)cn1` [SCC244], the Tmax ([1]; male, human, plasma, po, 300 mg) is reported as 4 h, the AUC(0-inf) ([1]; male, human, plasma, po, 300 mg, AUC0-inf (geometric mean), single oral 300 mg, fasting, n=17, bioavailability analysis set) is reported as 25300 ng·h/mL and the AUC(0-inf) ([1]; male, human, plasma, po, 300 mg, AUC0-inf (geometric mean), single oral 300 mg, high-fat meal, n=17, bioavailability analysis set) is reported as 59700 ng·h/mL. The AUC(0-inf) ([1]; male, human, plasma, po, 300 mg, AUC0-inf (geometric mean), single oral 300 mg, low-fat meal, n=17, bioavailability analysis set) was 55300 ng·h/mL, the AUC(0-inf) ([1]; male, human, plasma, po, 300 mg, AUC0-inf, mean (SD), single oral 300 mg, fasting, n=18) was 27700 ng·h/mL and the AUC(0-inf) ([1]; male, human, plasma, po, 300 mg, AUC0-inf, mean (SD), single oral 300 mg, high-fat meal, n=17) was 65100 ng·h/mL. The AUC(0-inf) ([1]; male, human, plasma, po, 300 mg, AUC0-inf, mean (SD), single oral 300 mg, low-fat meal, n=18) was 60500 ng·h/mL, the AUC(0-t) ([1]; male, human, plasma, po, 300 mg, AUC0-t (geometric mean), single oral 300 mg, fasting, n=17, bioavailability analysis set) was 24800 ng·h/mL and the AUC(0-t) ([1]; male, human, plasma, po, 300 mg, AUC0-t (geometric mean), single oral 300 mg, high-fat meal, n=17, bioavailability analysis set) was 58900 ng·h/mL. For the same compound, the AUC(0-t) ([1]; male, human, plasma, po, 300 mg, AUC0-t (geometric mean), single oral 300 mg, low-fat meal, n=17, bioavailability analysis set) was 54300 ng·h/mL, the AUC(0-t) ([1]; male, human, plasma, po, 300 mg, AUC0-t, mean (SD), single oral 300 mg, fasting, n=18) was 27200 ng·h/mL and the AUC(0-t) ([1]; male, human, plasma, po, 300 mg, AUC0-t, mean (SD), single oral 300 mg, high-fat meal, n=17) was 64100 ng·h/mL. For the same compound, the AUC(0-t) ([1]; male, human, plasma, po, 300 mg, AUC0-t, mean (SD), single oral 300 mg, low-fat meal, n=18) was 59600 ng·h/mL, the Cmax ([1]; male, human, plasma, po, 300 mg, Cmax (geometric mean), single oral 300 mg, fasting, n=17, bioavailability analysis set) was 824 ng/mL and the Cmax ([1]; male, human, plasma, po, 300 mg, Cmax (geometric mean), single oral 300 mg, high-fat meal, n=17, bioavailability analysis set) was 1610 ng/mL. The Cmax ([1]; male, human, plasma, po, 300 mg, Cmax (geometric mean), single oral 300 mg, low-fat meal, n=17, bioavailability analysis set) was 1600 ng/mL, the Cmax ([1]; male, human, plasma, po, 300 mg, Cmax, mean (SD), single oral 300 mg, fasting, n=18) was 869 ng/mL and the Cmax ([1]; male, human, plasma, po, 300 mg, Cmax, mean (SD), single oral 300 mg, high-fat meal, n=17) was 1730 ng/mL. For the same compound, the Cmax ([1]; male, human, plasma, po, 300 mg, Cmax, mean (SD), single oral 300 mg, low-fat meal, n=18) was 1750 ng/mL, the half-life ([1]; male, human, plasma, po, 300 mg, Mean t1/2 under different meal conditions, single oral 300 mg, low-fat meal, high-fat meal and fasted groups) was 24.7 to 26.1 h and the half-life ([1]; male, human, plasma, po, 300 mg, t1/2, mean (SD), single oral 300 mg, fasting, n=18) was 26.1 h. The half-life ([1]; male, human, plasma, po, 300 mg, t1/2, mean (SD), single oral 300 mg, high-fat meal, n=17) was 24.7 h, the half-life ([1]; male, human, plasma, po, 300 mg, t1/2, mean (SD), single oral 300 mg, low-fat meal, n=18) was 25.6 h and the “%CV (AUC0-inf), inter-subject variability” value (“%CV (AUC0-inf)” for short) [1, 5] was 44.0%. The “%CV (AUC0-t), inter-subject variability” value [1, 5] was 44.2%, the “%CV (Cmax), inter-subject variability” value [1, 5] was 34.3% and the “CL/F, mean (SD)” value [1, 5] was 12.8 (5.5) L/h. For the same compound, the “%CV (AUC0-inf)” value [1, 6] was 35.3%, the “%CV (AUC0-t), inter-subject variability” value [1, 6] was 34.8% and the “%CV (Cmax), inter-subject variability” value [1, 6] was 30.5%. The “CL/F, mean (SD)” value [1, 6] was 5.7 L/h and 5.7 (4.2) L/h, the “Tmax, median (range)” value [1, 6] was 4.0 (2.0–12.0) h and the “%CV (AUC0-inf)” value [1, 7] was 31.6%. The “%CV (AUC0-t), inter-subject variability” value [1, 7] was 31.5%, the “%CV (Cmax), inter-subject variability” value [1, 7] was 30.2% and the “CL/F, mean (SD)” value [1, 7] was 6.3 L/h and 6.3 (5.8) L/h. The “Tmax, median (range)” value [1, 7] was 4.0 (2.0–8.0) h, the “AUC0-inf geometric mean ratio (90% CI) of high-fat meal vs fasting” value [1, 8] was 235.9% (207.5–268.3%) and the “AUC0-inf geometric mean ratio (90% CI) of low-fat meal vs fasting” value [1, 8] was 218.3% (192.0–248.3%). For the same compound, the “AUC0-t geometric mean ratio (90% CI) of high-fat meal vs fasting” value [1, 8] was 237.4% (208.7–270.0%), the “AUC0-t geometric mean ratio (90% CI) of low-fat meal vs fasting” value [1, 8] was 219.2% (192.7–249.3%) and the “Cmax geometric mean ratio (90% CI) of high-fat meal vs fasting” value [1, 8] was 194.8% (174.3–217.7%). For the same compound, the “Cmax geometric mean ratio (90% CI) of low-fat meal vs fasting” value [1, 8] was 194.6% (174.1–217.5%), the “Efficacy compared with capmatinib and crizotinib” value [2] was “comparable with that of capmatinib at 15 mg/kg and crizotinib at 50 mg/kg” and the Solubility in water [3] was “practically insoluble in water”. The “Biopharmaceutics Classification System (BCS) class” value ([3]; poor aqueous solubility but sufficient permeability) was “Class II”, the “Solubility versus pH” value ([3]; weak base drug) was “declines greatly when the pH is higher than 1.2” and the “Other tolerability assessments (laboratory parameters, vital signs, physical examination, 12-lead ECGs)” value (Safety evaluation; all meal conditions) was “No clinically significant abnormalities”. The “SAEs or AEs leading to permanent discontinuation” value (Safety evaluation; all meal conditions) was “No SAEs or AEs leading to permanent discontinuation were reported”, the “Incidence of AEs (subjects with any AE)” value (Safety evaluation; fasted, 12/18 subjects) was 66.7% and the “Incidence of AE blood fibrinogen decreased” value (Safety evaluation; fasting, n=18) was 16.7% (3). The “Incidence of AE dizziness” value (Safety evaluation; fasting, n=18) was 16.7% (3), the “Incidence of AE head discomfort” value (Safety evaluation; fasting, n=18) was 5.6% (1) and the “Incidence of AE headache” value (Safety evaluation; fasting, n=18) was 27.8% (5). The “Incidence of AE protein urine presence” value (Safety evaluation; fasting, n=18) was 16.7% (3), the “Incidence of AEs (subjects with any AE)” value (Safety evaluation; high-fat meal, 12/17 subjects) was 70.6% and the “Incidence of AE blood fibrinogen decreased” value (Safety evaluation; high-fat meal, n=17) was 23.5% (4). For the same compound, the “Incidence of AE dizziness” value (Safety evaluation; high-fat meal, n=17) was 0% (0), the “Incidence of AE head discomfort” value (Safety evaluation; high-fat meal, n=17) was 11.8% (2) and the “Incidence of AE headache” value (Safety evaluation; high-fat meal, n=17) was 47.1% (8). For the same compound, the “Incidence of AE protein urine presence” value (Safety evaluation; high-fat meal, n=17) was 0% (0), the “Subjects with a CTCAE grade 2 AE (headache); all other AEs grade 1” value (Safety evaluation; low-fat meal) was 1 subject and the “Incidence of AEs (subjects with any AE)” value (Safety evaluation; low-fat meal, 15/18 subjects) was 83.3%. For the same compound, the “Incidence of AE blood fibrinogen decreased” value (Safety evaluation; low-fat meal, n=18) was 27.8% (5), the “Incidence of AE dizziness” value (Safety evaluation; low-fat meal, n=18) was 11.1% (2) and the “Incidence of AE head discomfort” value (Safety evaluation; low-fat meal, n=18) was 11.1% (2). For the same compound, the “Incidence of AE headache” value (Safety evaluation; low-fat meal, n=18) was 44.4% (8) and the “Incidence of AE protein urine presence” value (Safety evaluation; low-fat meal, n=18) was 5.6% (1).

In the case of `CS(=O)(=O)CCNCc1ccc(-c2ccc3ncnc(Nc4ccc(OCc5cccc(F)c5)c(Cl)c4)c3c2)o1` [Lapatinib], the “Bioavailability increase with a high-fat meal” value [4] is given as 161% and the “Bioavailability increase with a low-fat meal” value [4] is given as 80%.

For `COc1cc2c(Nc3ccc(Br)cc3F)ncnc2cc1OCC1CCN(C)CC1` [vandetanib], the “Effect of food on bioavailability” value [4] is given as “unaffected by food”.

In the case of `C[C@@H](Oc1cc(-c2cnn(C3CCNCC3)c2)cnc1N)c1c(Cl)ccc(F)c1Cl` [crizotinib], the “Effect of food on bioavailability” value [4] is listed as “unaffected by food”.

In the case of `CCCS(=O)(=O)Nc1ccc(F)c(C(=O)c2c[nH]c3ncc(-c4ccc(Cl)cc4)cc23)c1F` [vemurafenib], the “Effect of high-fat meal (increase)” value ([4]; 960mg single dose) is listed as 3.7 fold.

For `CNC(=O)c1cc(Oc2ccc(NC(=O)Nc3ccc(Cl)c(C(F)(F)F)c3)c(F)c2)ccn1` [regorafenib], the “Bioavailability increase with a high-fat meal” value [4] is listed as 48% and the “Bioavailability increase with a low-fat meal” value [4] is listed as 36%.
